A short description of data set [1]: Metabolic stability in mouse liver microsomes assessed as compound metabolized at 1 uM after 15 mins. Type of data set: ADME, microsome. The following applies: read-out: Drug metabolism. The gist of the method:
(§1)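 Mouse (M) or human (H) liver microsomes incubated with compound at 1 μM; percent metabolized after 15 min.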
(Liver microsomes are a subcellular fraction often used to study metabolism.)

The target in data set [2] is Voltage-gated inwardly rectifying potassium channel KCNH2 (Homo sapiens, UniProt Q12809). Description: Inhibition of radioligand binding to human ERG expressed in HEK293 cell membranes by scintillation counting method.
Voltage-gated inwardly rectifying potassium channel KCNH2, sequence (Q12809 whole entry): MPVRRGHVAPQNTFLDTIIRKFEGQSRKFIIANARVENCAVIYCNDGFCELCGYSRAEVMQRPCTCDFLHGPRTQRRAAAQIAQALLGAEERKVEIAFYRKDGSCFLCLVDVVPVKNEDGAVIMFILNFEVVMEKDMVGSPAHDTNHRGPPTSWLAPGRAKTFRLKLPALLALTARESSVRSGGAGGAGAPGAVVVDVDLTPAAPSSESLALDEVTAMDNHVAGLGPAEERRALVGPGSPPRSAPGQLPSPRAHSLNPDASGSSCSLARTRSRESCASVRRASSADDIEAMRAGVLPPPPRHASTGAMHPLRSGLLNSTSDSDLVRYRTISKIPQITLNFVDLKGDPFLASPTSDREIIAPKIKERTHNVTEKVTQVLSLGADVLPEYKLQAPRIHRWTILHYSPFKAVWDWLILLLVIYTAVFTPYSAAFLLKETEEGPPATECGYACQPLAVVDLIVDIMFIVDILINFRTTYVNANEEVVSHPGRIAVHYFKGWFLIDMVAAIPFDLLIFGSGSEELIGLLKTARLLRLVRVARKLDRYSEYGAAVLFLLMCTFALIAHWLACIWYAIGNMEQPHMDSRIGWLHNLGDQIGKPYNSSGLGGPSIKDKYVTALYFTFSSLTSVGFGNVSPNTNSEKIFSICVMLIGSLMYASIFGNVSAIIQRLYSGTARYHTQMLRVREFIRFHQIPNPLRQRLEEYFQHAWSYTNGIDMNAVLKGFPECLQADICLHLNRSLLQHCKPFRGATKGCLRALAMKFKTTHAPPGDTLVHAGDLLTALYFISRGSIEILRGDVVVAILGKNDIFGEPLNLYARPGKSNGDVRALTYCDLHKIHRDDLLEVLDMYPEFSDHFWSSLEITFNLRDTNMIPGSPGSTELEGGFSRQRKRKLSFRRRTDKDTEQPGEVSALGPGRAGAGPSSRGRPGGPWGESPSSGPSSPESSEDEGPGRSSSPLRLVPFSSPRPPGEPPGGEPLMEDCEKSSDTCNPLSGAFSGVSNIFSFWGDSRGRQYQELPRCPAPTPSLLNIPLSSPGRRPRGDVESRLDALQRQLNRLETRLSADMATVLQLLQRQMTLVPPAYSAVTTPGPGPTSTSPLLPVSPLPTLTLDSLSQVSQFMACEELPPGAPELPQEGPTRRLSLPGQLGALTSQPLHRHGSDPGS
Data set [3] concerns the target T1, Toll-like receptor 7 (Homo sapiens) (UniProt Q9NYK1).
T1 sequence (whole entry): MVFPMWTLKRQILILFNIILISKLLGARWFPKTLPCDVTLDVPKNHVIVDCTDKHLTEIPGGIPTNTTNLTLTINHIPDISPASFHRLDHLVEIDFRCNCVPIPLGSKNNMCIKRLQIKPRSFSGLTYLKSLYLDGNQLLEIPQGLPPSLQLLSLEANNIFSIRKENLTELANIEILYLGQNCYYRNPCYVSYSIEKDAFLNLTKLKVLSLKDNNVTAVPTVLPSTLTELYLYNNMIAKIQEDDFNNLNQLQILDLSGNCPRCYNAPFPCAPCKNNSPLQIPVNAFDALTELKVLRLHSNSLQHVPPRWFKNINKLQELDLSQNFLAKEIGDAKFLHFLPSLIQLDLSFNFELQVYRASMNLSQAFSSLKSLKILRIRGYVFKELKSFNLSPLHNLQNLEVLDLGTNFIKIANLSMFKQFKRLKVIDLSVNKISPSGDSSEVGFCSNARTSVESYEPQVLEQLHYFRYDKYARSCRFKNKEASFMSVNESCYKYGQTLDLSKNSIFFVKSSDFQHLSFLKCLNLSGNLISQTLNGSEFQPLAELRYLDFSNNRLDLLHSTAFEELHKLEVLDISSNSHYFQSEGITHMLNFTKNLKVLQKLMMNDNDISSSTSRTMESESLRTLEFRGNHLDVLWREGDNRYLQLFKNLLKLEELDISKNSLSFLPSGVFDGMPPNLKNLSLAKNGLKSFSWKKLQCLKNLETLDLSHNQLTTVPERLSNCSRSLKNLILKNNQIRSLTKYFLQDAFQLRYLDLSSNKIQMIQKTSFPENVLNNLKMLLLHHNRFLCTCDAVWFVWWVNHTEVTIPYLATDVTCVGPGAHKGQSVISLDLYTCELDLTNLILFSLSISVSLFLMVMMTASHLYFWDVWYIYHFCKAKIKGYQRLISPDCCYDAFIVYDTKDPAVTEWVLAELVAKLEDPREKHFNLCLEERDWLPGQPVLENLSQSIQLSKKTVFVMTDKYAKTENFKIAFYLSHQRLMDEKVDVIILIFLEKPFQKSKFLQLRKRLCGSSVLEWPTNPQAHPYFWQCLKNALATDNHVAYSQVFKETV
As to the kind of experiment: Agonist activity at TLR7 in human PBMC assessed as suppression of HCV replicon replication in human HuH7 luc/neo cells harboring RNA encoding bicistronic expression construct comprising wild type HCV type 1b NS3-NS5B regions exposed to conditioned media from compound treated PBMCs after 24 hrs by luciferase reporter gene assay. The format is cell-based. The method, boiled down:
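Human PBMCs were incubated with compound. Their medium was then transferred onto an HCV replicon system, so the antiviral read-out reflects interferon and cytokines the PBMCs induced. Values are reported as lowest effective concentration (LEC), averaged when determined in two or more independent experiments.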
(In antiviral work, replicon cells carry a viral genome segment that copies itself.)

Data set [4] can be described thus: Metabolic stability in human liver microsomes assessed as compound metabolized at 1 uM after 15 mins. Type of data set: ADME, microsome. Conditions: read-out: Drug metabolism. The gist of the method:
as §1

Data set [5] addresses T1, Toll-like receptor 7 (Homo sapiens). As to the kind of experiment: Agonist activity at human TLR7 expressed in HEK293 cells assessed as induction of receptor activation incubated for 6 hrs by NF-kappaB-luciferase reporter gene assay. Type of data set: cell-based. The method, boiled down: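 HEK cell-based assay using a wild-type TLR7 expression vector; a parallel TLR8 vector construct served for selectivity. Results are expressed as lowest effective concentration (LEC), averaged over independent experiments where determined two or more times. A separate HEK 293 cytotoxicity (TOX) assay gave CC50 alongside.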

The target in data set [6] is T2, Toll-like receptor 8 (Homo sapiens) (UniProt Q9NR97).
T2 sequence (whole entry): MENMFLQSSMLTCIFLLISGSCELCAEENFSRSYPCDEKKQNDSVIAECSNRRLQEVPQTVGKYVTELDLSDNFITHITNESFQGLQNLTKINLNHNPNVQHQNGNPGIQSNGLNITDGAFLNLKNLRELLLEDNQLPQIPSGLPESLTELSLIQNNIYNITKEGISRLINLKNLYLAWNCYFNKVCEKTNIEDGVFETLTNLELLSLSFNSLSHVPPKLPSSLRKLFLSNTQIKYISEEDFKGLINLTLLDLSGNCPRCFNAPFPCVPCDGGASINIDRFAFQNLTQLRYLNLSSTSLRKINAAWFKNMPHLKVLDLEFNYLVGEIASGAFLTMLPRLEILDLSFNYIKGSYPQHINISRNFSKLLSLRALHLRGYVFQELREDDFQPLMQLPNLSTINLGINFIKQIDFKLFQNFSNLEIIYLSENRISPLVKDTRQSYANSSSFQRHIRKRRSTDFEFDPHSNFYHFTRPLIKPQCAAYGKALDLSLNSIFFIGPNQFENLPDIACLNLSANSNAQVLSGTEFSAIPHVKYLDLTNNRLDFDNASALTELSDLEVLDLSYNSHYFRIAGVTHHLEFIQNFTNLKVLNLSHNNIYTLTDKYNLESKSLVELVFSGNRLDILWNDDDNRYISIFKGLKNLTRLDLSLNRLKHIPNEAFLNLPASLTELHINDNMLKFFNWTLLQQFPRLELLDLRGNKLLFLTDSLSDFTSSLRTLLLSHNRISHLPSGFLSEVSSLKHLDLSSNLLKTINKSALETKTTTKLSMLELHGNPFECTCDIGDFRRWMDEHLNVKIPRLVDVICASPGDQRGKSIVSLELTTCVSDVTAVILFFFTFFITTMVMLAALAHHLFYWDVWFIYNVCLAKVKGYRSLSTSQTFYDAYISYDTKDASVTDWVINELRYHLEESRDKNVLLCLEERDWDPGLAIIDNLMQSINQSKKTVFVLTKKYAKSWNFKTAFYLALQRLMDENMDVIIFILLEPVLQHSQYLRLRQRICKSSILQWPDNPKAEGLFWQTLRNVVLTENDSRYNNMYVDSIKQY
Description: Agonist activity at human TLR8 expressed in HEK293 cells assessed as induction of receptor activation incubated for 6 hrs by NF-kappaB-luciferase reporter gene assay. The format is cell-based. In general terms: A reporter such as luciferase makes a cellular process visible.

Data set [7] deals with HepG2. Description: Cytotoxicity against human HepG2 cells. Type of data set: cell-based.
Data set [8] can be described thus: Cytotoxicity against HEK293 cells assessed as reduction in cell viability after 6 hrs by ATP lite assay. Type of data set: cell-based. Conditions: human.
Data set [9] concerns the target Cytochrome P450 2D6 (Homo sapiens, UniProt P10635). Description: Inhibition of CYP2D6 (unknown origin). Type of data set: ADME.
The target of data set [10] is D(1A) dopamine receptor (Homo sapiens, UniProt P21728). Description: Inhibition of dopamine D1 receptor (unknown origin).
D(1A) dopamine receptor, sequence (P21728 whole entry): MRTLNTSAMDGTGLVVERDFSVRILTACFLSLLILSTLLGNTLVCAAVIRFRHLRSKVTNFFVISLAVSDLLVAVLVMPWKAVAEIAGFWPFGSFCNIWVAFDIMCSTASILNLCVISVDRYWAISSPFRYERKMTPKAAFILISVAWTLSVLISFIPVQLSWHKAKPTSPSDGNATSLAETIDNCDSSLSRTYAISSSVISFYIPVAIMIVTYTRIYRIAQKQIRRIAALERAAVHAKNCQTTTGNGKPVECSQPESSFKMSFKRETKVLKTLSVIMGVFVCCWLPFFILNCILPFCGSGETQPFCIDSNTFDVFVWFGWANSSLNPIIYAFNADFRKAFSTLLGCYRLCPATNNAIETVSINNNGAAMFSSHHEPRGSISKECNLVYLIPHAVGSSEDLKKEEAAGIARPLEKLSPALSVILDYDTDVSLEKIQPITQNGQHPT
Data set [11] addresses 5-hydroxytryptamine receptor 2A (Homo sapiens, UniProt P28223). Description: Inhibition of 5-HT2A receptor (unknown origin).
Data set [12] deals with Alpha-1A adrenergic receptor. Description: Inhibition of alpha-1A adrenergic receptor (unknown origin).

Cytochrome P450 2D6, sequence (P10635 whole entry): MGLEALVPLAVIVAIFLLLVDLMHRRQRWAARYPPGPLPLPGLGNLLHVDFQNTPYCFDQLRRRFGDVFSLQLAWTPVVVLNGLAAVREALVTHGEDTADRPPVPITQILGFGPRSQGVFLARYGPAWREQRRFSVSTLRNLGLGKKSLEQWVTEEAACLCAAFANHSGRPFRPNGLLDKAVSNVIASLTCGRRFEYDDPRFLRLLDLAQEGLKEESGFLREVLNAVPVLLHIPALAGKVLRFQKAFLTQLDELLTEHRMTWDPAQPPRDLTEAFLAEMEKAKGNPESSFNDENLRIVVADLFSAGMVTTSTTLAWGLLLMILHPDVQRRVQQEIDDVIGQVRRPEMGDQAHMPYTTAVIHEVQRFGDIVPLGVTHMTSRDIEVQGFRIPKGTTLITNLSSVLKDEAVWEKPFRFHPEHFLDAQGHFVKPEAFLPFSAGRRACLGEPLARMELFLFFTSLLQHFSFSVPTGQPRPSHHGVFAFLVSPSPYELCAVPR
5-hydroxytryptamine receptor 2A, sequence (P28223 whole entry): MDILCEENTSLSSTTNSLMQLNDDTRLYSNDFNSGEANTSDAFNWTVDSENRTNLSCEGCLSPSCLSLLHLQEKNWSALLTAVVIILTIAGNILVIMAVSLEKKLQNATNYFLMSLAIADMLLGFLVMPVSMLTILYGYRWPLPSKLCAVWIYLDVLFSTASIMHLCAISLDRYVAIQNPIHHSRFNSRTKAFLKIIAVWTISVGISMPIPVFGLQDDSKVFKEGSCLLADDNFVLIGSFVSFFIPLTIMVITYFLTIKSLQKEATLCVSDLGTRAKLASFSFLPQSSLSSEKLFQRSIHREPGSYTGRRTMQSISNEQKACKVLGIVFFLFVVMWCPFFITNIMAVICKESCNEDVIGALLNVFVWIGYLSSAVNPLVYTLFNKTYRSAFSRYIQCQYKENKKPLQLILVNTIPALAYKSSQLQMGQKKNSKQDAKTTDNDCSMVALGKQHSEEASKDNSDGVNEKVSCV

`CCCC[C@@H](CCO)Nc1nc(N)nc2cccc(F)c12`: the metabolised at 0.25 h, 1 µM in data set [1] stood at 25%; in data set [4] it was 87%. Besides, the IC50 (usually the concentration needed to halve the response being measured) in [2] was > 10 µM. Further, the MEC in [3] turned out to be 0.06 µM; in data set [5], 0.34 µM; in data set [6], 0.1 µM. Besides, the EC20 (as a rule, the point of the concentration-response curve where the effect stands at 20%) in data set [7] is 13.2 µM. For the same compound, the CC50 (in general, the concentration giving 50% cytotoxicity) at 6 h in [8] was > 24 µM.
With `CCC[C@@H](CCO)Nc1nc(N)nc2ccc(C)cc12`, the metabolised at 0.25 h, 1 µM in [1] amounted to 97%; in [4], 21%. The compound further yielded an IC50 in [2] of 7.2 µM. Also, the MEC in [3] was 0.39 µM; in data set [5], 0.54 µM; in [6], 0.45 µM. Also, the CC50 at 6 h in data set [8] was > 24 µM.
Regarding `CCCC[C@@H](CCO)Nc1nc(N)nc2ccccc12`, the metabolised at 0.25 h, 1 µM in [1] stood at 82%; in [4], 45%. This compound showed a half-maximal inhibitory concentration (IC50) in [2] of 2.7 µM. Further, the MEC in [3] came to 0.02 µM; in [5], 0.08 µM; in data set [6], 0.08 µM. Further, the CC50 at 6 h in [8] was > 24 µM.
Consider `CCCC[C@@H](CCO)Nc1nc(N)nc2cc(C)ccc12`, for which the metabolised at 0.25 h, 1 µM in data set [1] is 98%; in data set [4], 70%. For the same compound, in [2], the IC50 is 1.8 µM. The results for the MEC in data set [3], in [5] and in data set [6] were 0.02 µM, 0.03 µM and 0.06 µM, respectively. The CC50 at 6 h in data set [8] was > 24 µM.
Regarding `CCCC[C@@H](CCO)Nc1nc(N)nc2ccc(F)cc12`, the figures for the metabolised at 0.25 h, 1 µM in data set [1] and in [4] were 63% and 33%, respectively. In [2], this compound showed an IC50 of 5.8 µM. The MEC in data set [3] was 0.37 µM; in [5] it was 1.59 µM; in data set [6] it was 0.42 µM. Moreover, the CC50 at 6 h in data set [8] was > 24 µM.
With `CCC[C@@H](CCO)Nc1nc(N)nc2ccccc12`, the metabolised at 0.25 h, 1 µM amounted to 72% in data set [1] and 23% in [4]. For the same compound, in data set [2], the IC50 amounted to 6.8 µM. For the same compound, the MEC was 0.38 µM in [3], 0.2 µM in data set [5] and 0.11 µM in [6]. Besides, in data set [8], the CC50 at 6 h is > 24 µM.
In the case of `CCCC[C@@H](CCO)Nc1nc(N)nc2cccc(C)c12`, the metabolised at 0.25 h, 1 µM in data set [1] worked out at 82%; in [4] it was 67%. This compound also yielded an IC50 in [2] of 0.6 µM. For the same compound, the figures for the MEC in data set [3], in [5] and in data set [6] were 0.02 µM, 0.14 µM and 0.06 µM, respectively. Further, the CC50 at 6 h in data set [8] is > 24 µM.
Turning to `CCCC[C@@H](CCO)Nc1nc(N)nc2ccc(OC)cc12`, the figures for the metabolised at 0.25 h, 1 µM in [1] and in data set [4] were 97% and 25%, respectively. In [2], this compound gave a 50% inhibitory concentration (IC50) of 6 µM. Besides, the figures for the MEC in [3], in data set [5] and in [6] were 0.88 µM, 1.85 µM and 2.81 µM, respectively. In addition, in data set [8], the 50% cytotoxic concentration (CC50) at 6 h is > 24 µM.
As to `CCC[C@@H](CCO)Nc1nc(N)nc2cc(OC)ccc12`, the IC50 is 600 nM in data set [9]; 5.75 µM in data set [10]; > 10 µM in data set [2]; 1780 nM in [11]; 2340 nM in data set [12]. Also, the results for the metabolised at 0.25 h, 1 µM in [1] and in data set [4] were 65% and 35%, respectively. Moreover, the MEC in data set [3] amounted to 0.5 µM; in data set [5] it was 0.2 µM; in data set [6], 0.13 µM. For the same compound, the cytotoxic concentration (CC50) at 6 h in data set [8] was > 24 µM.
With `CCCC[C@@H](CCO)Nc1nc(N)nc2ccc(C)cc12`, the metabolised at 0.25 h, 1 µM in data set [1] was 99%; in data set [4] it was 24%. Also, in data set [2], the IC50 worked out at 5.4 µM. For the same compound, the MEC came to 0.14 µM in data set [3], 0.44 µM in [5] and 0.25 µM in [6]. Besides, the CC50 at 6 h in [8] is > 24 µM.
Take `CCCC[C@@H](CCO)Nc1nc(N)nc2c(F)cccc12`: the metabolised at 0.25 h, 1 µM was 98% in [1] and 76% in [4]. The compound also returned an IC50 in [2] of 4.47 µM. The MEC worked out at 0.05 µM in data set [3], 0.11 µM in data set [5] and 0.16 µM in data set [6]. In addition, the CC50 at 6 h in data set [8] was > 24 µM.

These data come from ChEMBL document CHEMBL4130635, “2,4-Diaminoquinazolines as Dual Toll-like Receptor (TLR) 7/8 Modulators for the Treatment of Hepatitis B Virus” (J Med Chem, 2018).
